Measurements collected from several papers.
Target: TRAF2 and NCK-interacting protein kinase (TNIK, Homo sapiens, UniProt Q9UKE5)

CN([C@@H]1CCc2c(CC(=O)O)c3cc(S(C)(=O)=O)ccc3n2C1)S(=O)(=O)c1ccc(F)cc1 — remaining binding (cell-free assay, competition with immobilised ligand; 1 µM): 100%
Cc1cnc(Nc2ccc(C(=O)N3CCC(N4CCCC4)CC3)cc2)nc1-c1cc2ccccc2s1 — remaining binding (binding, competition with immobilised ligand; 1 µM): 68%
O=C(Nc1c[nH]nc1C(=O)NC1CCNCC1)c1cc(F)cc(F)c1 — remaining binding (binding, competition with immobilised ligand; 1 µM): 100%
CN(C)c1nccc(-c2cnn3ncccc23)n1 — remaining binding (binding; 1 µM): 100%
Nc1ncc2c(n1)-c1c([nH]c3ccc(C#CC4CC4)cc13)CCCC2 — remaining binding (binding, competition with immobilised ligand; 1 µM): 42%
F[C@@H]1CCN(c2nccc(-c3cnn4ncccc34)n2)C1 — remaining binding (binding; 1 µM): 100%
CNC(=O)Nc1ccc2c(c1)CC[C@@]21OC(=O)N(CC(=O)N(Cc2ccc(F)cc2)[C@@H](C)C(F)(F)F)C1=O — remaining binding (cell-free assay, competition with immobilised ligand; 1 µM): 93%
CN(C)c1nccc(-c2cnc3ncccn23)n1 — remaining binding (binding; 1 µM): 84%
CNC(=O)[C@@H]1CC[C@@H](n2c(-c3ccc4cnccc4c3)nc3ccc(C(=O)NCc4cccc(C(N)=O)c4)cc32)C1 — remaining binding (binding, competition with immobilised ligand; 1 µM): 90%
N[C@@H]1CCN(c2nccc(-c3cnn4ncccc34)n2)C1 — remaining binding (binding; 1 µM): 100%
CCN1CCN(Cc2ccc(C(=O)Nc3ccc(C)c(Oc4ccc5c(c4)CC(=O)N5)c3)cc2C(F)(F)F)CC1 — remaining binding (binding, competition with immobilised ligand; 1 µM): 79%
C=CC(=O)N1CCC(C(=O)NCC(=O)N2CCN(c3nc(-c4cnc(N)nc4C(F)F)nc(N4CCOCC4)n3)CC2)CC1 — remaining binding (binding, competition with immobilised ligand; 1 µM): 87%
O=C(c1ccc(Nc2ncc(Cl)c(-c3cc4ccccc4s3)n2)cc1)N1CCC(N2CCCC2)CC1 — remaining binding (binding, competition with immobilised ligand; 1 µM): 73%
CC(C)(O)c1cncc(-c2nc3ccc(F)cc3n2C2CC2)c1 — remaining binding (cell-free assay, competition with immobilised ligand; 1 µM): 100%
O=C(NCCCN1CCOCC1)c1ccc(Nc2nccc(-c3cc4ccccc4s3)n2)cc1 — remaining binding (binding, competition with immobilised ligand; 1 µM): 69%
CCC(=N\O)/C(C)=C/c1ccc(F)cc1 — remaining binding (cell-free assay, competition with immobilised ligand; 1 µM): 93%
C[C@H]1CCN(c2nccc(-c3cnn4ncccc34)n2)C1 — remaining binding (binding; 1 µM): 100%
CC(C)CC(=O)N1CCc2nc(-c3ccc(Br)cc3)nc(N(C)Cc3ccccc3)c2C1 — remaining binding (cell-free assay, competition with immobilised ligand; 0.1 µM): 100%
CC1CCCN1c1nccc(-c2cnn3ncccc23)n1 (stereo not drawn) — remaining binding (binding; 1 µM): 95%
Cc1cc(C)c(-n2ccn3nc(-c4cccnc4)cc23)cc1NC(=O)c1cc(C#N)cc(S(F)(F)(F)(F)F)c1 — remaining binding (cell-free assay, competition with immobilised ligand; 0.1 µM): 97.4%
c1cncc(-c2cccc(Nc3nccc(NC4CCCCC4)n3)c2)c1 — remaining binding (binding, competition with immobilised ligand; 10 µM): 33%
